Test results as given in ChEMBL document CHEMBL1143839, “Antiplasmodial activity of lauryl-lysine oligomers” (Antimicrob Agents Chemother, 2007).

Experiments:
[1] = Toxicity against human erythrocytes assessed as hemolysis at 100 uM after 1 hr; type: cell-based, Erythrocyte; conditions: read-out: Activity
How it was run: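 Heparinized fresh human blood washed three times in PBS (200 × g, 2 min), mixed with compound in PBS to 4% hematocrit. Incubated 1 h at 37°C with stirring, then centrifuged. Supernatant absorbance read at 460 nm. PBS alone gave baseline and 0.4% Triton X-100 gave 100% lysis. At least two independent experiments.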

MDCK = assay: Cytotoxicity against dog MDCK cells after 3.5 hrs by Alamar blue assay; type: cell-based; conditions: Canis lupus familiaris
How it was run: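 Cells grown to confluence (~3 days) with different compound concentrations in parallel cultures. Viability then read by Alamar blue fluorescence 3.5 h after dye addition. Cycloheximide 10 µM added at start as positive control. IC50 taken as concentration reducing viability by 50%. At least two independent experiments in duplicate.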

[2] = Ratio of LC50 for erythrocytes to IC50 for Plasmodium falciparum W2; type: functional
[3] = Ratio of IC50 for dog MDCK cells to IC50 for Plasmodium falciparum W2; type: functional
Plasmodium falciparum = assay: Antiplasmodial activity against Plasmodium falciparum W2 as reduced [3H]hypoxanthine uptake after 18 hrs

Structure (SMILES)	hemolysis at 1 h, 100 µM [1] [%]	IC50 (MDCK) [µM]	Ratio LC50/IC50 [2]	Ratio IC50 [3]	IC50 (Plasmodium falciparum) [µM]
NCCCCC(N)C(=O)NCCCCCCCCCCCC(=O)NC(CCCCN)C(=O)O (stereo not given)	< 0.1	> 800	>700	>12	68.2
CCCCCCCCCCCC(=O)NC(CCCCN)C(=O)NCCCCCCCCCCCC(=O)NC(CCCCN)C(=O)O (stereo not given)	4.9	> 100	288	>28	3.54
NCCCCCCCCCCCC(=O)NC(CCCCN)C(=O)NCCCCCCCCCCCC(=O)NC(CCCCN)C(=O)O (stereo not given)	0.14	> 150	7714	>32	4.63
CCCCCCCCCCCC(=O)NC(CCCCN)C(=O)NCCCCCCCCCCCC(=O)NC(CCCCN)C(=O)NCCCCCCCCCCCC(=O)NC(CCCCN)C(=O)O (stereo not given)	13.3	75	442	88	0.85
NCCCCC(N)C(=O)NCCCCCCCCCCCC(=O)NC(CCCCN)C(=O)NCCCCCCCCCCCC(=O)NC(CCCCN)C(=O)O (stereo not given)	< 0.1	> 400	>6300	>51	7.85
NCCCCCCCCCCCC(=O)NC(CCCCN)C(=O)NCCCCCCCCCCCC(=O)NC(CCCCN)C(=O)NCCCCCCCCCCCC(=O)NC(CCCCN)C(=O)O (stereo not given)	3.4	91	10734	650	0.14
NCCCCC(N)C(=O)NCCCCCCCCCCCC(=O)NC(CCCCN)C(=O)NCCCCCCCCCCCC(=O)NC(CCCCN)C(=O)NCCCCCCCCCCCC(=O)NC(CCCCN)C(=O)O (stereo not given)	2.3	> 270	1263	>157	1.72
CCCCCCCCCCCC(=O)NC(CCCCN)C(=O)NCCCCCCCCCCCC(=O)NC(CCCCN)C(=O)NCCCCCCCCCCCC(=O)NC(CCCCN)C(=O)NCCCCCCCCCCCC(=O)NC(CCCCN)C(=O)O (stereo not given)	26.1	37	2317	1052	0.08
NCCCCCCCCCCCC(=O)NC(CCCCN)C(=O)NCCCCCCCCCCCC(=O)NC(CCCCN)C(=O)NCCCCCCCCCCCC(=O)NC(CCCCN)C(=O)NCCCCCCCCCCCC(=O)NC(CCCCN)C(=O)O (stereo not given)	24.6	> 75	126	>47	1.59
